Screens: PubChem BioAssay, several laboratories
This is a sample that favours compounds with a hit; in the whole collection about 1.6% have one here.
UCH37 DUB inh = blocks the human deubiquitinase UCH37. purified proteasome/UCH37, Ub-AMC cleavage fluorescence. inhibition, % (concentration not given with the values). hit rate 0.33% among 330,000. Q9Y5K5;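 active = mean inhibition over replicate wells above about 20%, limit read from the data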;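 also: 0% = compound-free wells with enzyme and 100% = wells lacking proteasome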
Target sequence (Q9Y5K5 whole entry, looked up): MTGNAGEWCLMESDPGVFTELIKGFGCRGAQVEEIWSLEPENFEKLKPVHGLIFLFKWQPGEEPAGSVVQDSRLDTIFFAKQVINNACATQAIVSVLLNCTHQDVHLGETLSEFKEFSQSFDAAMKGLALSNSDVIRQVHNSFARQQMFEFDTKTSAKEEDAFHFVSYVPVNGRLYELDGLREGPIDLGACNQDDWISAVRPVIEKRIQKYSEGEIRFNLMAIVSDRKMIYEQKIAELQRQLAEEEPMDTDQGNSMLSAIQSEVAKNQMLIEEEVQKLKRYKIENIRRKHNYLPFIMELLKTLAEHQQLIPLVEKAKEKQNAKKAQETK
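system = Proteasome-associated human UCH37 deubiquitinase | amount = 0.15 nM proteasome as dispensed | medium = pH 7.4 Tris-HCl (50 mM) with ovalbumin, ATP-MgCl2, DTT | incubation = 30 min preincubation with enzyme, 25 min cleavage at room temperature | detection = AMC fluorescence 355/460 nm | read-out basis = percent inhibition | controls = no-proteasome and no-compound wells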
GSTO1 inh = counter-screen for RBBP9 inhibitors: inhibitors of human GSTO1; hit rate 1.1% among 300,000; recombinant GSTO1, activity-based probe fluorescence polarization; P78417; inhibition, % at 5.96 µM;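 active = inhibition above the campaign mean inhibition plus 3 SD, cut at about 35% in these data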;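 also: 0% = GSTO1-1 with DMSO and 100% = wells lacking GSTO1-1 enzyme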
PAD4 inh = PAD4 (human) enzyme inhibition; Q9UM07; recombinant PAD4, RCA probe fluorescence polarization; inhibition, % at 6.36 µM; hit rate 0.41% among 330,000; AID 485272;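 active = percent inhibition above a cutoff equal to the mean of all tested compounds plus 3 SD, cut at about 15% in these data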;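 also: 0% = PAD4 with RCA probe and DMSO and 100% = probe without PAD4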
HKDC1 inh = inhibitors of human hexokinase HKDC1; recombinant HKDC1, G6PDH/diaphorase resazurin coupled fluorescence; inhibition, % at 20 µM; hit rate 0.16% among 340,000;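 active = inhibition above about 35% when tested at 20 µM, limit read from the data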;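 also: plate controls were DMSO wells with enzyme for no effect and DMSO wells lacking enzyme for full effect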
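Test system: Recombinant HKDC1 (HK5) hexokinase enzyme, produced in-house | Input: HKDC1 at 5 µg/mL | Buffer or medium: Tris pH 8.0 buffer with MgCl2, Tween-20, BSA, BME | Schedule: 90 min reaction incubation at room temperature, dark | Technique: Resazurin-to-resorufin fluorescence via G6PDH and diaphorase coupling, 525/613 nm | Controls: DMSO wells with and without enzyme mix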
TDP2 absorb = blocks human TDP2 phosphodiesterase activity; O95551; recombinant TDP2, T5PNP hydrolysis, p-nitrophenol absorbance 415 nm; inhibition, % at 12.8 µM; hit rate 0.34% among 370,000; AID 720702;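 active = inhibition above the mean of all tested compounds plus 3 SD, set per campaign, cut at about 25% in these data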;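 also: 0% = DMSO with enzyme and 100% = buffer with substrate but no TDP2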
Target sequence (O95551 whole entry, looked up): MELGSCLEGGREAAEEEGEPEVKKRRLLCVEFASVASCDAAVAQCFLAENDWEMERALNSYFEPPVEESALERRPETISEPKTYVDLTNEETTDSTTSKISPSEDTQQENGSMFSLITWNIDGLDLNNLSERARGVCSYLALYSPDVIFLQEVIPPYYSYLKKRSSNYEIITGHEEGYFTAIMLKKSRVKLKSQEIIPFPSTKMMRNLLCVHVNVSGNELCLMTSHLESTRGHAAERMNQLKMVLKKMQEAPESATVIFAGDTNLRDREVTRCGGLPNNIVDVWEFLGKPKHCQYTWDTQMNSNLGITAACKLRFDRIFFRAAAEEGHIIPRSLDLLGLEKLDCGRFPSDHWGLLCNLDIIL
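Incubation: 2 h at 37 °C; Test system: recombinant human TDP2; Quantity: enzyme 120 nM; Read-out basis: percent inhibition; Medium: 50 mM Tris-HCl pH 7.5 with Mg2+, KCl, DTT, BSA; Repeats: single replicate; Compound: 12.8 µM single point, 1% DMSO; Signal: epi absorbance; Reagent: 5 mM T5PNP chromogenic substrate; Benchmarks: no-enzyme high, DMSO-plus-enzyme low.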
CTSL1 counter = cathepsin L1 inhibition, PFM18AAP counter-screen; recombinant F. hepatica cathepsin L1, Z-Leu-Arg-MCA fluorescence; inhibition, % at 5.96 µM; hit rate 0.49% among 300,000;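 active = inhibition above the mean of all tested compounds plus 3 SD, set per screening campaign, cut at about 17% in these data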;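 also: 0% = plate median of test compound wells and 100% = 1 µM Z-Phe-Ala-diazomethylketone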
* marks the source's active call; other numbers are inactive results; / = no result given.

SMILES | UCH37 DUB inh | GSTO1 inh | PAD4 inh | HKDC1 inh | TDP2 absorb | CTSL1 counter
O=C(NC1CCCC1)C(c1ccc(Cl)cc1)N(Cc1ccc(F)cc1)C(=O)CCl (centres undefined) | 2 | 13 | 1 | 10 | / | 36*
C=CCn1c(COc2ccccc2)nnc1SCC(=O)NN=Cc1cc(Cl)ccc1O | 1 | / | / | / | / | /
CC(C)C(NS(=O)(=O)c1cccs1)C(=O)NCCN1CCN(c2ccccc2)CC1 (centres undefined) | 1 | 0 | 1 | -2 | / | 48*
O=c1c2ccccc2sn1-c1ccc(S(=O)(=O)N2CCCC2)cc1 | 4 | 3 | 23* | 2 | -8 | -5
Cc1cccc(CN(CC(=O)NN=Cc2ccco2)S(=O)(=O)c2ccc(Cl)cc2)c1 | -2 | / | / | / | / | /
CNc1nc(NN=Cc2ccc([N+](=O)[O-])cc2)nc(Nc2ccccc2)n1 | 7 | / | / | / | / | /
NC(=S)N/N=C/c1ccc(-c2cc(Cl)c(Cl)cc2Cl)o1 | / | -10 | -5 | -5 | -6 | 8
Cn1ncc(C#N)c1N=CN1CCOCC1 | 1 | / | / | / | / | /
COc1cc(/C=C(/C(=O)O)c2ccc(-c3ccccc3)cc2)cc(OC)c1OC | -2 | 2 | 6 | -1 | 2 | 4
O=C(NN=Cc1ccco1)C(O)c1ccccc1 (centres undefined) | 2 | / | / | / | / | /
O=C(NCS(=O)(=O)c1ccccc1)c1ccccc1 | 3 | 15 | -2 | -1 | -6 | 30*
COC(=O)c1c(NC(=O)c2ccc([N+](=O)[O-])o2)sc2c1CCN(C(C)C)C2 | / | 3 | -9 | 18 | -13 | 26*
COc1cc(C=NNC(=O)CC2(C)OCCCO2)ccc1OCc1ccc(Cl)cc1Cl | 6 | / | / | / | / | /
CCCN(CCC)C(=O)c1cc([N+](=O)[O-])cc2c1-c1ccc([N+](=O)[O-])cc1C2=C(C#N)C#N | 15 | 21 | 1 | 41* | -4 | -1
COc1cc(C2NC(=O)N(C)C3=C2C(=O)CCC3)cc(OC)c1OC (centres undefined) | 3 | 5 | 1 | 9 | 4 | 3
COCCN1C(=O)N[C@@H](c2cccc(C(F)(F)F)c2)[C@H](C(=O)OC)[C@H]1C | 3 | 8 | 3 | 2 | 9 | -2
COCc1c(C(=O)NN=Cc2cccnc2)nnn1-c1nonc1N | 4 | / | / | / | / | /
COc1cccc2cc(-c3ccnc(=S)[nH]3)oc12 | / | -13 | 45* | / | / | 2
CNC(=O)C1(C(F)(F)F)C/C(=C\CCO)CCCO1 (centres undefined) | 2 | 4 | -2 | -5 | -7 | 18*
CCNC(=O)C1CCCN1C(=O)C(CCCN=C(N)N)NC(=O)C(CC(C)C)NC(=O)C(Cc1cn(Cc2ccccc2)cn1)NC(=O)C(Cc1ccc(O)cc1)NC(=O)C(CO)NC(=O)C(Cc1c[nH]c2ccccc12)NC(=O)C(Cc1cnc[nH]1)NC(=O)C1CCC(=O)N1 (centres undefined) | 4 | 2 | -3 | -6 | / | 40*
COC(=O)C1=C(C)N(C)C(=O)NC1c1cc2c(cc1[N+](=O)[O-])OCO2 (centres undefined) | -1 | 36* | 4 | 1 | 8 | 2
O=C(CSCCc1ccccn1)Nc1cccnc1 | 23* | 11 | 4 | -1 | 1 | 9
O=C(NC(O)C(=O)c1ccccc1)c1ccc(F)cc1 (centres undefined) | 3 | 7 | 2 | -6 | -5 | 18*
Cc1cc(C=NNC(=O)CC2(C)OCCO2)c(C)n1-c1cc(Cl)cc(Cl)c1 | 3 | / | / | / | / | /
O=C(O)c1cccc(Nc2ccc([N+](=O)[O-])c3nonc23)c1 | 24* | 3 | -5 | -1 | -6 | 0
SMILES | UCH37 DUB inh | GSTO1 inh | PAD4 inh | HKDC1 inh | TDP2 absorb | CTSL1 counter
O=C(NC1CCCCC1)C(c1cccnc1)N(C(=O)CCl)c1cccc(Cl)c1 (centres undefined) | -15 | 96* | 3 | 19 | 2 | 5
COc1ccc(S(=O)(=O)Nc2ccc(Oc3ccsc3C(=O)O)cc2)cc1 | 0 | 35* | 0 | 2 | 19 | 1
CC(C)S(=O)(=O)C1=NSC2=NC(=O)/C(=C\c3ccc(-c4cccc(C(=O)O)c4)o3)C(=N)N21 | 22* | / | / | 18 | -2 | /
O=C(NNC(=O)c1ccccc1F)c1cccc(-n2cccc2)c1 | 2 | 36* | -1 | 20 | 0 | 1
Cc1ccc(NC(=O)COc2ccc(C=NNC(=O)CSCc3ccccc3)cc2)cc1 | -6 | / | / | / | / | /
O=C(NN=Cc1ccccc1C(=O)O)c1cccc(S(=O)(=O)N2CCCCC2)c1 | 5 | / | / | / | / | /
O=C(CSc1nc2ccccc2c(=O)n1-c1ccccc1)NN=C/C=C/c1ccccc1[N+](=O)[O-] | 6 | / | / | / | / | /
O=c1c2c3nc4ccccc4nc3n(-c3ccc4c(c3)OCCO4)c2ncn1C1CCCC1 | -11 | 7 | 4 | 48* | 3 | 0
COc1ccc(CN=C(C)c2c(C(F)(F)F)[nH]n(-c3nc4ccccc4s3)c2=O)cc1 | 3 | -1 | -5 | -1 | 1 | 18*
O=C(COc1ccccc1)NCC1(N2CCCCC2)CCCCC1 | 2 | 3 | -6 | -5 | -1 | 28*
COC(=O)C1C(O)C(C)C(O)C(C)(O)/C=C\C=C(/C)C(=O)Nc2c(C)c(OC(C)=O)c3c(c2O)C(=O)C(C)=C2OCOC(=C23)/C(C)=C/C(C)(O)C(O)C(C)C1O (centres undefined) | / | 59* | -2 | 13 | 15 | 2
CC(/C=C\C=C\c1ccccc1)=N\NC(=O)c1cncc(Br)c1 | / | -4 | 1 | -11 | 3 | 7
O=C(N/C(=C/C=C/c1ccccc1)C(=O)N1CCCCC1)c1ccc([N+](=O)[O-])cc1 | 3 | 0 | 1 | -1 | 8 | 18*
CC(C)(C)c1ccc(C2C(C#N)=C(N)Oc3n[nH]c(-c4cccnc4)c32)cc1 (centres undefined) | 2 | -8 | -13 | -4 | 36* | -5
C=CCn1c(SCC(=O)O)nc2sc(CC)cc2c1=O | 3 | -2 | -2 | -4 | 4 | 10
Cc1ccc(N2C(=O)c3ccccc3C2C(=O)c2cc(C)ccc2O)cc1 (centres undefined) | 0 | 35* | 5 | -2 | -12 | -1
CCN1CC=C2C(C#N)=C(N)C(C#N)(C#N)C(c3cc(Cl)ccc3Cl)C2C1 (centres undefined) | -141 | 1 | 22* | 4 | 6 | 5
Cc1ccc(S(=O)(=O)NN=C/C=C/c2ccccc2)cc1 | 6 | / | / | / | / | /
O=C(CSc1nnc(-c2ccc(Cl)cc2)n1-c1ccc(Cl)cc1)NN=Cc1ccccc1C(=O)O | -1 | / | / | / | / | /
O=C(c1cc2cccc([N+](=O)[O-])c2oc1=O)N1CCOCC1 | 4 | 1 | 4 | -3 | -11 | 29*
CC(C)C[C@H](NC(=O)N1CC(=O)Nc2ccccc21)C(=O)N[C@@H](Cc1c[nH]c2ccccc12)C(=O)O | 3 | 11 | -4 | -5 | 2 | 22*
